Calls of active or inactive are those of the source. The calls are words filed in the database; no cut-off is given here.
Experiments:
MCF7 [1] = experiment: Induction of ROS generation in human MCF7 cells at 30 uM incubated for 72 hrs by APF probe-based flow cytometer analysis relative to control; assay type: cell-based; conditions: mcf7, 72 h
Outline: (§1)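 Cells were treated with 30 μM compound. Highly reactive oxygen species were detected with the APF probe, and APF mean fluorescence intensity was measured by FACS and normalized to solvent control.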

KB [2] = experiment: Induction of ROS generation in human KB cells at 30 uM incubated for 72 hrs by APF probe-based flow cytometer analysis relative to control; assay type: functional; outline: as §1
MCF7 [3] = experiment: Cytotoxicity against human MCF7 cells in high folate medium assessed as reduction in metabolic activity at 50 uM incubated for 24 to 72 hrs by MTS assay; assay type: ADME, cell-based; conditions: mcf7, 50 µM
Outline: (§2)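 MTS assay in standard high folate medium (RPMI-1640 containing 2.3 μM FA, 10% FCS). Cells were treated with 30 or 50 μM compound for 24, 48 and 72 h. Metabolic activity was compared with solvent control.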

KB [4] = experiment: Cytotoxicity against human KB cells in high folate medium assessed as reduction in metabolic activity at 30 uM incubated for 24 to 72 hrs by MTS assay; assay type: functional, cell-based; outline: as §2
IGROV-1 [5] = experiment: Cytotoxicity against human IGROV1 cells in low folate medium assessed as metabolic activity at 50 uM incubated for 72 hrs by MTS assay relative to control; assay type: functional
Outline: (§3)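 MTS metabolic-activity assay under low folate conditions (RPMI-1640, 10% dialyzed FCS, supplemented with 2 nM FA). Compounds were added as free ligand at 30 or 50 μM for 24, 48 and 72 h. Activity is expressed relative to DMSO control. Each treatment was run in triplicate and each experiment three times; mean ± SEM.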

IGROV-1 [6] = experiment: Cytotoxicity against human IGROV1 cells in low folate medium assessed as metabolic activity at 30 uM incubated for 72 hrs by MTS assay relative to control; assay type: functional; outline: as §3
[7] = (§4) Cytotoxicity against human MCF7 cells in low folate medium assessed as metabolic activity at 50 uM incubated for 72 hrs by MTS assay relative to control; assay type: ADME, cell-based; conditions: MCF7 cells, read-out: Activity; outline: as §3
KB [8] = experiment: Cytotoxicity against human KB cells in low folate medium assessed as metabolic activity at 50 uM measured after 72 hrs by MTS assay relative to control; assay type: functional; outline: as §3
[9] = (§5) Cytotoxicity against human MCF7 cells in low folate medium assessed as metabolic activity at 30 uM incubated for 72 hrs by MTS assay relative to control; assay type: ADME, cell-based; conditions: MCF7 cells, read-out: Activity; outline: as §3
KB [10] = experiment: Cytotoxicity against human KB cells in low folate medium assessed as metabolic activity at 30 uM measured after 72 hrs by MTS assay relative to control; assay type: functional; outline: as §3
Homo sapiens = species on record: Homo sapiens; experiment: Displacement of folate-FITC from folate receptor in human KB cells at 25 to 1000 pmol incubated for 10 mins by FITC staining-based FACS analysis; assay type: cell-based
Outline: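 Competition binding in 0.5·10^6 KB cells per experiment. Compound at 25, 50, 100, 250, 500 or 1000 pmol was combined with 50 pmol Folate-FITC. Cell-bound fluorescence was read by FACS as MFI on channel PL-1. Mean ± SEM, N ≥ 5.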

DNA = experiment: Induction of Escherichia coli XL1 Blue pUC18 DNA cleavage assessed as turnover frequency in presence of DTT and 1 equivalent of (NH4)2Fe(SO4)2.6H2O at 1 uM by agarose gel electrophoresis method; assay type: nucleic-acid assay
Outline: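 Supercoiled pUC18 plasmid DNA was incubated at 37 °C with 1 μM iron complex in the presence of DTT as reductant. Strand cleavage was followed and turnover frequency determined.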

[11] = Stability in pH 8.5 tris-HCl buffer assessed as cleavage of compound in presence of Fe(ClO4)2 and GSH incubated for 20 mins by LC-MS analysis; assay type: physicochemical; conditions: pH 8.5, 20 min
Outline: (§6)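 Conjugate kept in tris-HCl buffer pH 8.5 with two equivalents of Fe(ClO4)2 and 5 mM glutathione. LC-MS was used to follow in situ iron-complex formation and disulphide cleavage products at 5 min, 20 min and for a further 3 h.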

[12] = Stability in pH 8.5 tris-HCl buffer assessed as compound cleavage in presence of Fe(ClO4)2 and GSH after 5 mins by LC-MS analysis; assay type: physicochemical; conditions: pH 8.5, 5 min; outline: as §6
[13] = Binding affinity to iron assessed as formation of iron complex in the presence of Fe(ClO4)2 and GSH after 5 mins by LC-MS analysis; outline: as §6
KB [14] = experiment: Cytotoxicity against human KB cells in high folate medium assessed as reduction in metabolic activity at 30 uM incubated for 24 to 72 hrs in the presence of excess folic acid by MTS assay; assay type: functional, cell-based
Outline: (§7)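 Competition MTS assay in standard RPMI medium (high folate). Cells were co-treated with 30 μM compound plus 150 μM FA, or with 150 μM FA alone, for 24, 48 and 72 h, and metabolic activity was read by MTS.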

MCF7 [15] = experiment: Cytotoxicity against human MCF7 cells in high folate medium assessed as reduction in metabolic activity at 30 uM incubated for 24 to 72 hrs in the presence of excess folic acid by MTS assay; assay type: ADME, cell-based; conditions: mcf7, 30 µM; outline: as §7
IGROV-1 [16] = experiment: Cytotoxicity against human IGROV1 cells in high folate medium assessed as reduction in metabolic activity at 30 uM incubated for 24 to 72 hrs in the presence of excess folic acid by MTS assay; assay type: functional, cell-based; outline: as §7
MCF7 [17] = experiment: as §4; assay type: ADME, cell-based; conditions: mcf7, 72 h, 50 µM; outline: as §3
MCF7 [18] = experiment: as §5; assay type: ADME, cell-based; conditions: mcf7, 72 h, 30 µM; outline: as §3
KB [19] = experiment: Cytotoxicity against human KB cells in low folate medium assessed as reduction in metabolic activity at 50 uM measured after 48 hrs by MTS assay; assay type: functional, cell-based
Outline: (§8)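 MTS assay on KB cells under low folate conditions (RPMI-1640, 10% dialyzed FCS, 2 nM FA). Cells were exposed to 30 or 50 μM compound as free ligand for 24, 48 and 72 h and compared with DMSO control. Treatments in triplicate, experiment repeated three times; mean ± SEM.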

KB [20] = experiment: Cytotoxicity against human KB cells in low folate medium assessed as reduction in metabolic activity at 30 uM measured after 48 hrs by MTS assay; assay type: functional, cell-based; outline: as §8
[21] = Stability in pH 8.5 tris-HCl buffer assessed as cleavage of compound in presence of Fe(ClO4)2 and GSH incubated for 3 hrs by LC-MS analysis; conditions: pH 8.5, 3 h
[22] = Retention time of the compound by LC-MS analysis; assay type: physicochemical
MCF7 [23] = experiment: Cytotoxicity against human MCF7 cells in low folate medium assessed as reduction in metabolic activity at 1 to 150 uM incubated for 24 to 72 hrs by MTS assay; assay type: ADME, cell-based; conditions: mcf7, 150 µM
Outline: (§9)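 MTS metabolic-activity assay in low folate RPMI-1640 with 10% dialyzed FCS and 2 nM FA. Compound concentrations ran from 1 to 150 μM, with incubation for 24, 48 and 72 h. IC50 values were derived from the concentration-response data.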

KB [24] = experiment: Cytotoxicity against human KB cells in low folate medium assessed as reduction in metabolic activity at 1 to 150 uM incubated for 24 to 72 hrs by MTS assay; assay type: functional, cell-based; outline: as §9
IGROV-1 [25] = experiment: Cytotoxicity against human IGROV1 cells in low folate medium assessed as reduction in metabolic activity at 1 to 150 uM incubated for 24 to 72 hrs by MTS assay; assay type: functional, cell-based; outline: as §9

SMILES | fold change (FC) (MCF7 [1]) | Activity (DNA) [s⁻¹] | Activity [13] | Retention_time [22] [min] | Activity (MCF7 [3]) | Activity (KB [4]) | Activity (IGROV-1 [5]) [%] | Activity (IGROV-1 [6]) [%] | Activity (KB [8]) [%] | Activity (KB [10]) [%] | Activity (Homo sapiens) | Activity (KB [14]) | Activity (MCF7 [15]) | Activity (IGROV-1 [16]) | Activity (KB [2]) | other results
Nc1nc(O)c2nc(CNc3ccc(C(=O)N[C@@H](CCC(=O)NCCNC(=O)CCSSCCC(=O)NCCCNC(=O)c4ccc(CN(Cc5ccccn5)C(c5ccccn5)c5ccccn5)nc4)C(=O)O)cc3)cnc2n1 | 1.6 | 0.19 | Active | – | Non-Toxic | inactive | 22 | 47.2 | 11.2 | 38.8 | Active | inactive | Non-Toxic | inactive | – | fold change (FC) (KB [2]): 3.5; viability at 72 h, 50 µM [7]: 76.4%; viability at 72 h, 30 µM [9]: 78.9%; Stability [11]: Unstable; Stability [12]: Unstable
Nc1nc2ncc(CNc3ccc(C(=O)N[C@@H](CCC(=O)O)C(=O)O)cc3)nc2c(=O)[nH]1 [FOLIC ACID] | – | – | – | – | – | – | – | – | – | – | – | – | – | – | – | Activity (MCF7 [23]): Non-Toxic
Nc1nc(=O)c2nc(CNc3ccc(C(=O)N[C@@H](CCC(=O)O)C(=O)O)cc3)cnc2[nH]1 | – | – | – | – | – | – | – | – | – | – | Active | – | – | – | inactive | Activity (KB [24]): inactive; Activity (IGROV-1 [25]): inactive

More lines, main results first:

fold change (FC) (MCF7 [1]) | Activity (DNA) [s⁻¹] | Activity [13] | Retention_time [22] [min] | SMILES | Activity (MCF7 [3]) | Activity (KB [4]) | Activity (IGROV-1 [5]) [%] | Activity (IGROV-1 [6]) [%] | Activity (KB [8]) [%] | Activity (KB [10]) [%] | Activity (Homo sapiens) | Activity (KB [14]) | Activity (MCF7 [15]) | Activity (IGROV-1 [16]) | Activity (KB [2]) | other results
1.6 | 0.16 | Active | – | Nc1nc(O)c2nc(CNc3ccc(C(=O)N[C@@H](CCC(=O)NCCNC(=O)CCCCCCC(=O)NCCCNC(=O)c4ccc(CN(Cc5ccccn5)C(c5ccccn5)c5ccccn5)nc4)C(=O)O)cc3)cnc2n1 | Non-Toxic | inactive | 58.1 | 82.4 | 62.4 | 88.1 | Active | inactive | Non-Toxic | inactive | inactive | Activity (MCF7 [17]): Non-Toxic; Activity (MCF7 [18]): Non-Toxic; Activity (KB [19]): inactive; Activity (KB [20]): inactive; Stability [21]: Stable
– | – | – | 9.12 | Nc1nc(O)c2nc(CNc3ccc(C(=O)N[C@@H](CCC(=O)NCCNC(=O)CCS)C(=O)O)cc3)cnc2n1 | – | – | – | – | – | – | – | – | – | – | – | –
– | – | – | 8.77 | Nc1nc(O)c2nc(CNc3ccc(C(=O)N[C@@H](CCC(=O)NCCNC(=O)CCSSC[C@H](NC(=O)CC[C@H](N)C(=O)O)C(=O)NCC(=O)O)C(=O)O)cc3)cnc2n1 | – | – | – | – | – | – | – | – | – | – | – | –
